Published values gathered from unrelated publications.
Each line is one published result; the experiments were not run side by side.
Target: Serine/threonine-protein kinase ULK2 (ULK2, Homo sapiens, UniProt Q8IYT8)
Sequence (Q8IYT8 1-1036, as in one of the studies): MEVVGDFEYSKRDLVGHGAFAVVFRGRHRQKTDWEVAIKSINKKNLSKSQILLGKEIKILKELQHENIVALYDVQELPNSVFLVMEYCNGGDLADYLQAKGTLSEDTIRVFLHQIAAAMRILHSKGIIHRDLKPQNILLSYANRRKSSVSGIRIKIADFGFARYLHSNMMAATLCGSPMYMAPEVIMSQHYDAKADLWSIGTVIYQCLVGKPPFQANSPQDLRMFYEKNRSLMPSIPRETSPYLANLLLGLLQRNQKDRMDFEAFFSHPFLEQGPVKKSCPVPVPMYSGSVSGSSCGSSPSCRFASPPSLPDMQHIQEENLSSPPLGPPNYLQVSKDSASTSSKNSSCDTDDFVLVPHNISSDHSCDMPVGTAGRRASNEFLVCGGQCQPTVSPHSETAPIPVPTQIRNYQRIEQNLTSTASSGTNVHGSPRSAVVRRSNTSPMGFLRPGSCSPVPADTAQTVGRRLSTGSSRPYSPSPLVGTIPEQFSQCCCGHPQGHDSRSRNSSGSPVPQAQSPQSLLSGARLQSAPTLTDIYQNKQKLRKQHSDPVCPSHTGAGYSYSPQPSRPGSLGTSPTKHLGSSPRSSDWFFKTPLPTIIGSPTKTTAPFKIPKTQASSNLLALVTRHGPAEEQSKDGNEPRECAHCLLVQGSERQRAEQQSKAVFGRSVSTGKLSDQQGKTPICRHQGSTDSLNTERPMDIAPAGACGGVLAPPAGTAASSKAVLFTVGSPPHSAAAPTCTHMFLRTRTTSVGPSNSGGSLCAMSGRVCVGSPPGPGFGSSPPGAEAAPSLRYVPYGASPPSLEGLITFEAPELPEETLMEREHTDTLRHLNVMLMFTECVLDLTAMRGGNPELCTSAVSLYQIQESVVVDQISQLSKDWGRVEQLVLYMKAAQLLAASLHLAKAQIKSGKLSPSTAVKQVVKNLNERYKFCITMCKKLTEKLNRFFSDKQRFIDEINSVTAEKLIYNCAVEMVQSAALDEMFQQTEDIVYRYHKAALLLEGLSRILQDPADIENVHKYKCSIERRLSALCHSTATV

| SMILES | assay | conditions | remaining binding |
| --- | --- | --- | --- |
| c1cncc(-c2cccc(Nc3nccc(NC4CCCCC4)n3)c2)c1 | binding, competition with immobilised ligand | 10 µM | 80% |
| C[C@@H](c1ccc(-n2cnc3c(N)ncnc32)cc1)N1CCc2nn(C)c(Cc3ccccc3)c2C1=O | binding, competition with immobilised ligand | 0.1 µM | 70% |
| COc1ccnn2ncc(-c3ccnc(N(C)C)n3)c12 | binding | 1 µM | 100% |
| COc1cnc(Nc2cccc(S(N)(=O)=O)c2)nc1N1CCN(c2ccccc2)CC1 | binding, competition with immobilised ligand | 1 µM | 96% |
| COc1cc(-c2cn(C3CCc4c(F)cccc4N(CC(F)(F)F)C3=O)nn2)ccc1-n1cnc(C)c1 (stereo not shown) | cell-free assay, competition with immobilised ligand | 1 µM | 100% |
| C[C@@H]1CCN(c2nccc(-c3cnn4ncccc34)n2)C1 | binding | 1 µM | 69% |
| CSc1cccnc1N1CCN(Cc2nc3ccccc3[nH]2)CC1 | cell-free assay, competition with immobilised ligand | 1 µM | 94% |
| COc1ncc2cc3ccccc3nc2c1C#N | cell-free assay, competition with immobilised ligand | 5 µM | 100% |
| O=C1CCc2cc(Nc3cc(OC4CCOCC4)c([N+](=O)[O-])cc3Cl)ccc2N1 | cell-free assay, competition with immobilised ligand | 1 µM | 99% |
| CNC(=O)[C@@H]1CC[C@@H](n2c(-c3ccc4cnccc4c3)nc3ccc(C(=O)NCc4cccc(C(N)=O)c4)cc32)C1 | binding, competition with immobilised ligand | 1 µM | 100% |
| CS(=O)(=O)c1cc(C2(NC(=O)c3cncc4c3cnn4-c3ccc(F)cc3)CC2)ccn1 | cell-free assay, competition with immobilised ligand | 1 µM | 92% |
| F[C@@H]1CCN(c2nccc(-c3cnn4ncccc34)n2)C1 | binding | 1 µM | 100% |
| N#Cc1ccccc1CSc1nnc2c(n1)[nH]c1ccccc12 | binding, competition with immobilised ligand | 10 µM | 94% |
| N[C@@H]1CCN(c2nccc(-c3cnn4ncccc34)n2)C1 | binding | 1 µM | 100% |
| Cc1cnc(Nc2ccc(C(=O)N3CCC(N4CCCC4)CC3)cc2)nc1-c1cc2ccccc2s1 | binding, competition with immobilised ligand | 1 µM | 12% |
| C[C@@H]1CN(c2ccc3ncc(-c4ccc5[nH]nc(C6CC6)c5c4)n3n2)C[C@H](C)O1 | binding, competition with immobilised ligand | 0.5 µM | 91% |
| CN(C)c1nccc(-c2cnc3ncccn23)n1 | binding | 1 µM | 74% |
| COc1ccc2c(c1)O[C@H](c1ccc(OC)c(OC)c1)C[C@@H]2NC(=O)C1(c2ccc3c(c2)OC(F)(F)O3)CC1 | cell-free assay, competition with immobilised ligand | 1 µM | 100% |
| O=C(c1ccc(Nc2ncc(Cl)c(-c3cc4ccccc4s3)n2)cc1)N1CCC(N2CCCC2)CC1 | binding, competition with immobilised ligand | 1 µM | 35% |
| c1cnn2ncc(-c3ccnc(N4CCC45COC5)n3)c2c1 | binding | 1 µM | 59% |
| CCN1CCN(Cc2ccc(C(=O)Nc3ccc(C)c(Oc4ccc5c(c4)CC(=O)N5)c3)cc2C(F)(F)F)CC1 | binding, competition with immobilised ligand | 1 µM | 100% |
| O=C(O)[C@H]1[C@H](Cn2nnc3ccccc3c2=O)CC[C@@H]1C(=O)c1ccc(OCCC2CCOCC2)cc1 | cell-free assay, competition with immobilised ligand | 1 µM | 100% |
| O=C(NCC1CCOCC1)c1n[nH]cc1NC(=O)c1c(F)cccc1F | binding, competition with immobilised ligand | 1 µM | 81% |
| CCCOc1ccc([C@H]2[C@H](C(=O)O)[C@@H](c3ccc4c(c3)OCO4)CN2CC(=O)Nc2c(CC)cccc2CC)cc1 | cell-free assay, competition with immobilised ligand | 1 µM | 55% |
| O=C(c1ccc(Nc2nccc(-c3cc4ccccc4s3)n2)cc1)N1CCC(N2CCCC2)CC1 | binding, competition with immobilised ligand | 1 µM | 87% |
